Reference: ChEMBL document CHEMBL1130160 (J Med Chem, 1997)
pIC50: −log10 of the molar value.

Legend:
Rattus norvegicus [1] = experiment: Percent decrease in serum cholesterol relative to OVX control at 10 mg/kg in rat was determined (in vivo); type: functional
Summary of the method: (§1)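 OVX Sprague–Dawley rats (75 days old), 5–6 per group, dosed once daily by oral gavage for 4 consecutive days, starting 14 days after ovariectomy. Vehicle was 20% β-hydroxycyclodextrin at 1 mL/kg, or 1.5% carboxymethylcellulose in some cases. Rats were fasted after the last dose and bled by cardiac puncture next morning.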

Estrogen receptor = Estrogen receptor (Homo sapiens, UniProt Q92731+P03372); conditions: mcf7
Rattus norvegicus [2] = experiment: Minimum effective dose at which significant increase in uterine eosinophil peroxidase (EPO) activity in rat was determined (in vivo); type: functional; conditions: read-out: MED
Rattus norvegicus [3] = experiment: Percent decrease in serum cholesterol relative to OVX control at 1.0 mg/kg in rats; type: functional; summary of the method: as §1
Rattus norvegicus [4] = experiment: Percent decrease in serum cholesterol relative to OVX control at 0.1 mg/kg in rats; type: functional; summary of the method: as §1
Rattus norvegicus [5] = experiment: Minimum effective dose at which significant increase in uterine weight/body weight in rat was determined (in vivo); type: functional; conditions: read-out: MED
Summary of the method: (§2)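 In 75-day OVX Sprague–Dawley rats dosed orally for 4 days, beginning 2 weeks post-ovariectomy with 5–6 rats per group, whole uteri were weighed the morning after fasting. MED is the lowest dose giving a significant (p≤0.05) rise in uterine weight/body weight, expressed as % increase over OVX controls ±SE.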

Rattus norvegicus [6] = experiment: Dose required to reduce serum cholesterol by 50% relative to OVX controls was determined (in vivo); type: functional; summary of the method: as §1
Rattus norvegicus [7] = experiment: Minimum effective dose at which significant increase in uterine weight/body weight in rat was determined (in vivo); expressed as % increase relative to ovariectomized (OVX) controls; type: functional; summary of the method: as §2
Rattus norvegicus [8] = experiment: Percent decrease in serum cholesterol relative to OVX control at 1 mg/kg in rat; type: functional; summary of the method: as §1
Rattus norvegicus [9] = experiment: Eosinophil peroxidase activity expressed as Vmax was determined in rat (in vivo) Eosinophil peroxidase activity expressed as Vmax was determined in rat (in vivo); type: functional; design: unit not given here
Rattus norvegicus [10] = experiment: Percent decrease in serum cholesterol relative to OVX control at 0.1 mg/kg in rat was determined (in vivo); type: functional; summary of the method: as §1

Row | Compound | Decrease (Rattus norvegicus [1]) | IC50 (Estrogen receptor) | minimal effective dose (Rattus norvegicus [2]) | Decrease (Rattus norvegicus [3]) | Decrease (Rattus norvegicus [4]) | minimal effective dose (Rattus norvegicus [5]) | ED50 (Rattus norvegicus [6]) | Increase (Rattus norvegicus [7]) | Decrease (Rattus norvegicus [8]) | Eosinophil peroxidase activity (Vmax) (Rattus norvegicus [9]) | Decrease (Rattus norvegicus [10]) | pIC50 (Estrogen receptor)
1 | O=C(c1ccc(OCCN2CCCCC2)cc1)c1c(-c2cc[n+]([O-])cc2)sc2cc(O)ccc12 | 42.6% | 100 nM | > 10 mg/kg | 1.8% | -16.6% | > 10 mg/kg | > 10 mg/kg | – | – | – | – | –
2 | O=C(c1ccc(OCCN2CCCCC2)cc1)c1c(C2CCCCC2)sc2cc(O)ccc12 | 61.7% | – | > 10 mg/kg | 52.9% | -0.1% | 1 mg/kg | 2.1 mg/kg | 30.2% | – | – | – | –
3 | CC(C)c1sc2cc(O)ccc2c1C(=O)c1ccc(OCCN2CCCCC2)cc1 | 35% | – | > 10 mg/kg | 30.5% | 12.4% | > 10 mg/kg | > 10 mg/kg | – | – | – | – | –
4 | CSc1ccc(-c2sc3cc(O)ccc3c2C(=O)c2ccc(OCCN3CCCCC3)cc2)cc1 | 75.3% | – | 1 mg/kg | – | – | 1 mg/kg | 0.9 mg/kg | 50.2% | 51.5% | 37.5 | 27.7% | –
5 | COc1ccc2c(C(=O)c3ccc(OCCN4CCCCC4)cc3)c(-c3ccc(O)cc3)sc2c1 | 50% | 250 nM | > 10 mg/kg | – | – | 1 mg/kg | < 0.1 mg/kg | 33.5% | 64.5% | – | 54.8% | –
6 | O=C(c1ccc(OCCN2CCCCC2)cc1)c1c(-c2ccncc2)sc2cc(O)ccc12 | 47.6% | 100 nM | > 10 mg/kg | 24% | 7.2% | 1 mg/kg | 14.6 mg/kg | 33.3% | – | – | – | –
7 | Cl.O=C(c1ccc(OCCN2CCCCC2)cc1)c1c(-c2ccccc2)sc2ccccc12 | 45.6% | 300 nM | > 10 mg/kg | – | – | 0.1 mg/kg | < 0.1 mg/kg | 59.2% | 72.6% | – | 59.4% | –
8 | NC(=O)c1ccc2c(C(=O)c3ccc(OCCN4CCCCC4)cc3)c(-c3ccc(O)cc3)sc2c1 | – | – | > 10 mg/kg | -14.9% | – | 10 mg/kg | – | 30.7% | – | – | – | 6.00
9 | COC(=O)c1ccc(-c2sc3cc(O)ccc3c2C(=O)c2ccc(OCCN3CCCCC3)cc2)cc1 | 56.1% | – | 10 mg/kg | – | – | 1 mg/kg | 3.8 mg/kg | 37.2% | 42.1% | 13.2 | 23.8% | –
10 | O=C(c1ccc(OCCN2CCCCC2)cc1)c1c(-c2ccsc2)sc2cc(O)ccc12 | 31.8% | 10 nM | > 10 mg/kg | – | 0.6% | 10 mg/kg | > 10 mg/kg | – | – | – | – | –
11 | CCCCc1ccc(-c2sc3cc(O)ccc3c2C(=O)c2ccc(OCCN3CCCCC3)cc2)cc1 | 72% | 10 nM | 10 mg/kg | – | – | > 10 mg/kg | 2.3 mg/kg | – | 14.5% | 20.8 | 21.3% | –
12 | CCSCc1ccc(-c2sc3cc(O)ccc3c2C(=O)c2ccc(OCCN3CCCCC3)cc2)cc1 | 63% | 100 nM | 1 mg/kg | – | – | 1 mg/kg | 2.5 mg/kg | 30.5% | 40.1% | 36.9 | 21.7% | –
13 | O=C(c1ccc(OCCN2CCCCC2)cc1)c1c(-c2cccc3ccccc23)sc2cc(O)ccc12 | 67.8% | 0.8 nM | > 10 mg/kg | 53.9% | 40.1% | > 10 mg/kg | 0.5 mg/kg | – | – | – | – | –
14 | Cc1sc2cc(O)ccc2c1C(=O)c1ccc(OCCN2CCCCC2)cc1 | 62.9% | – | > 10 mg/kg | 53.8% | 8.3% | > 10 mg/kg | 1.8 mg/kg | – | – | – | – | –
15 | O=C(c1ccc(OCCN2CCCCC2)cc1)c1c(-c2cccs2)sc2cc(O)ccc12 | – | 20 nM | > 10 mg/kg | -0.9% | – | 1 mg/kg | 11 mg/kg | – | – | – | – | –
16 | C=Cc1ccc(-c2sc3cc(O)ccc3c2C(=O)c2ccc(OCCN3CCCCC3)cc2)cc1 | 49.7% | – | 1 mg/kg | – | – | 0.1 mg/kg | 10 mg/kg | 26.9% | 41.5% | 48 | -7% | –
17 | COc1ccc(-c2sc3cc(OC)ccc3c2C(=O)c2ccc(OCCN3CCCCC3)cc2)cc1.Cl | 68.5% | 300 nM | > 10 mg/kg | – | – | 0.1 mg/kg | < 0.1 mg/kg | 57.3% | 78% | – | 62.2% | –
18 | CCc1sc2cc(O)ccc2c1C(=O)c1ccc(OCCN2CCCCC2)cc1 | 31.1% | – | > 10 mg/kg | 26.5% | 4.4% | 10 mg/kg | – | 55.03% | – | – | – | –
19 | O=C(c1ccc(OCCN2CCCCC2)cc1)c1c(C2CCCC2)sc2cc(O)ccc12 | 69.6% | – | > 10 mg/kg | 55.6% | 18.4% | > 10 mg/kg | 1.2 mg/kg | – | – | – | – | –
20 | Cc1ccc(-c2sc3cc(O)ccc3c2C(=O)c2ccc(OCCN3CCCCC3)cc2)cc1.Cl | 69.1% | 50 nM | > 10 mg/kg | – | – | 1 mg/kg | 2.9 mg/kg | 34.6% | 26.5% | – | 12.2% | –
21 | O=C(c1ccc(OCCN2CCCCC2)cc1)c1c(-c2ccc(-c3ccccc3)cc2)sc2cc(O)ccc12 | 68.5% | 100 nM | 1 mg/kg | – | – | 0.1 mg/kg | 2.4 mg/kg | 50.3% | 37% | 25.4 | 12.9% | –
22 | Cc1cc(-c2sc3cc(O)ccc3c2C(=O)c2ccc(OCCN3CCCCC3)cc2)cc(C)c1O | 69.1% | 100 nM | 1 mg/kg | – | – | 1 mg/kg | 1.8 mg/kg | 33.8% | 40.2% | 40.8 | 23.1% | –
23 | Cl.O=C(c1ccc(OCCN2CCCCC2)cc1)c1c(-c2ccccc2)sc2cc(O)ccc12 | 66% | 2.5 nM | > 10 mg/kg | – | – | 0.1 mg/kg | < 0.1 mg/kg | 38.7% | 53.4% | – | 55.6% | –
